Assay results taken from ChEMBL document CHEMBL1649418, “Pyrimidine derivatives as potent and selective A3 adenosine receptor antagonists” (J Med Chem, 2011).

Legend:
Type in all cases: cell-based
[1] = target: T1, Adenosine receptor A1 (Homo sapiens) (UniProt P30542); assay: Displacement of [3H]DPCPX from human adenosine A1 receptor expressed in CHO cells at 0.1 uM by liquid scintillation counting
T1 sequence (whole entry): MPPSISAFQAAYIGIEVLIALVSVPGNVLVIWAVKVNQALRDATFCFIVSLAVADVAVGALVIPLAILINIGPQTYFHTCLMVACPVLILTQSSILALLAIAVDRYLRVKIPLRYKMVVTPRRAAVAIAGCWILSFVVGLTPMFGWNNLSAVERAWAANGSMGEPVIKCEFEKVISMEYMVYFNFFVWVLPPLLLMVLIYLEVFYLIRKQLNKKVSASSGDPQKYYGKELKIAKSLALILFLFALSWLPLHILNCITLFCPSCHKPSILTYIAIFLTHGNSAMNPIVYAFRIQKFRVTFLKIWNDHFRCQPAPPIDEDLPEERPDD
In short: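 Transfected CHO cell membranes (15 μg) were incubated with [3H]DPCPX at 25 °C for 60 min, with six test concentrations from 0.1 nM to 1 μM. Nonspecific binding was defined with 10 μM R-PIA. Filters were washed four times with ice-cold buffer before scintillation counting. Ki (Cheng–Prusoff) is mean ± SEM, n=3; % displacement at 0.1 μM is n=2.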

Adenosine receptor A2a = Adenosine receptor A2a (Homo sapiens, UniProt P29274); assay: Displacement of [3H][…] from human adenosine A2A receptor expressed in human HeLa cells at 0.1 uM by liquid scintillation counting
In short: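 Nonspecific binding was defined with 50 μM NECA. Filters were washed four times with ice-cold buffer, then counted by scintillation. Ki (Cheng–Prusoff) is mean ± SEM, n=3; % displacement at 0.1 μM is n=2.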

[2] = target: T2, Adenosine receptor A2b (Homo sapiens) (UniProt P29275); assay: Displacement of [3H]DPCPX from human adenosine A2B receptor expressed in HEK293 cells at 0.1 uM by liquid scintillation counting
T2 sequence (whole entry): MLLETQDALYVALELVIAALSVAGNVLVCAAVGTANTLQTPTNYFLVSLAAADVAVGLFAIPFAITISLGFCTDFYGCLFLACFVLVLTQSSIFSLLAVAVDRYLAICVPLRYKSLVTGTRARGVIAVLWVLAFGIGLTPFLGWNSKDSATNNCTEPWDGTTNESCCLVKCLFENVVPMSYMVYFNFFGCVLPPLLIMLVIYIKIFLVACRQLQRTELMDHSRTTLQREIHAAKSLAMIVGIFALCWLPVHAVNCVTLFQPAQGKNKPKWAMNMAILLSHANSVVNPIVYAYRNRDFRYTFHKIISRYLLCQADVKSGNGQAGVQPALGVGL
In short: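 HEK-293 membranes (18 μg) were incubated with [3H]DPCPX (35 nM) at 25 °C for 30 min, with six concentrations from 0.1 nM to 1 μM. Nonspecific binding was defined with 400 μM NECA. Filters were washed six times with ice-cold buffer and counted by scintillation. Ki (Cheng–Prusoff) is mean ± SEM, n=3; % displacement at 0.1 μM is n=2.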

[3] = target: T3, Adenosine receptor A3 (Homo sapiens) (UniProt P0DMS8); assay: Displacement of [3H]NECA from human adenosine A3 receptor expressed in human HeLa cells at 0.1 uM by liquid scintillation counting
T3 sequence (whole entry): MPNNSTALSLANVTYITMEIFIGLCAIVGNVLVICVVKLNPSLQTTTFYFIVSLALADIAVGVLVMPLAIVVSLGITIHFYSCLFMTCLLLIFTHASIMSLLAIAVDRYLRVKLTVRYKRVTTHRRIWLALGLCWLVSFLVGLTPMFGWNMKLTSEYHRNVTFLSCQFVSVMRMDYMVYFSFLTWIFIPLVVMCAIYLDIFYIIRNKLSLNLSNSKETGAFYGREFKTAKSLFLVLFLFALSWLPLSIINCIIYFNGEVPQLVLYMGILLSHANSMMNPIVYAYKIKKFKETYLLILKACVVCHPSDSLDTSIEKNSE
In short: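 HeLa membranes (90 μg) carrying hA3AR were incubated with [3H]NECA (30 nM) at 25 °C for 180 min, with six concentrations from 0.1 nM to 1 μM. Nonspecific binding was defined with 100 μM R-PIA. Filters were washed six times and counted by scintillation. Ki (Cheng–Prusoff) is mean ± SEM, n=3; % displacement at 0.1 μM is n=2.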

Adenosine receptor A3 = target: T4, Adenosine receptor A3 (Homo sapiens, UniProt P0DMS8); assay: Displacement of [3H]NECA from human adenosine A3 receptor expressed in human HeLa cells by liquid scintillation counting
T4 sequence (P0DMS8 whole entry): T3 sequence (whole entry)
In short: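 HeLa membranes (90 μg) carrying hA3AR were incubated with [3H]NECA (30 nM) at 25 °C for 180 min, with six concentrations from 0.1 nM to 1 μM. Nonspecific binding was defined with 100 μM R-PIA. Filters were washed six times and counted by scintillation.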

Adenosine receptor A2a, sequence (P29274 whole entry): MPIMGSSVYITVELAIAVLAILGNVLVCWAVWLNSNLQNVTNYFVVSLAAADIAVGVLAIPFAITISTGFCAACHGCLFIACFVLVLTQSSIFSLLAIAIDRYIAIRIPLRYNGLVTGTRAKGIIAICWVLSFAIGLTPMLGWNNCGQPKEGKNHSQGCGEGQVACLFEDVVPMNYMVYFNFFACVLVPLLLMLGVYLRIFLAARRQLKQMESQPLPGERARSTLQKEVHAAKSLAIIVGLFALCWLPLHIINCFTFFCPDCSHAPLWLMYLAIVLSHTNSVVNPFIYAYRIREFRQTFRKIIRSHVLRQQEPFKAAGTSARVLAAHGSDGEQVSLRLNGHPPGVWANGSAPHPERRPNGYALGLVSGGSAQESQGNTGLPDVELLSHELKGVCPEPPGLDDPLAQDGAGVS

SMILES | inhibition [1] [%] | inhibition (Adenosine receptor A2a) [%] | inhibition [2] [%] | inhibition [3] [%] | Ki (Adenosine receptor A3; read-out: Ki) [nM] | Ki (Adenosine receptor A3; read-out: pKi (converted)) [nM]
CCCC(=O)Nc1nc(-c2ccc(C(F)(F)F)cc2)cc(-c2ccc(C(F)(F)F)cc2)n1 | 1 | 2 | 13 | 2 |  | 
CCC(=O)Nc1cc(-c2ccc(C(C)=O)cc2)nc(-c2ccc(C(C)=O)cc2)n1 | 1 | 1 | 2 |  | 43.9 | 
CC(=O)Nc1nc(-c2ccc3c(c2)OCO3)cc(-c2ccc3c(c2)OCO3)n1 | 1 | 15 | 1 |  | 101 | 
CC(=O)Nc1nc(-c2ccccc2)cc(-c2ccccc2)n1 | 17 | 11 | 6 | 13 |  | 
COc1ccc(-c2cc(NC(=O)C3CCCCC3)nc(-c3ccc(OC)cc3)n2)cc1 | 5 | 1 | 1 |  | 32.1 | 
CSc1ccc(-c2cc(-c3ccc(SC)cc3)nc(NC(C)=O)n2)cc1 | 1 | 1 | 2 | 14 |  | 
CC(=O)Nc1cc(-c2ccc(C(F)(F)F)cc2)nc(-c2ccc(C(F)(F)F)cc2)n1 | 1 | 1 | 1 |  | 126 | 
CCC(=O)Nc1nc(-c2ccoc2)cc(-c2ccoc2)n1 | 3 | 2 | 11 | 16 |  | 
CC(=O)Nc1nc(/C=C/c2ccccc2)cc(/C=C/c2ccccc2)n1 | 1 | 15 | 1 | 4 |  | 
CC(=O)Nc1nc(-c2ccco2)cc(-c2ccco2)n1 | 1 | 19 | 11 | 9 |  | 
CCC(=O)Nc1nc(/C=C/c2ccccc2)cc(/C=C/c2ccccc2)n1 | 1 | 1 | 1 |  | 142 | 
CCCC(=O)Nc1cc(-c2ccc(C(C)=O)cc2)nc(-c2ccc(C(C)=O)cc2)n1 | 2 | 1 | 1 |  | 133 | 
CC(=O)Nc1nc(-c2ccc(C)cc2)cc(-c2ccc(C)cc2)n1 | 3 | 6 | 3 |  | 47.3 | 
CCCC(=O)Nc1cc(-c2ccc(C)cc2)nc(-c2ccc(C)cc2)n1 | 16 | 2 | 3 |  | 59 | 
CC(=O)Nc1nc(-c2ccc(Cl)cc2)cc(-c2ccc(Cl)cc2)n1 | 2 | 2 | 1 | 1 |  | 
CCCC(=O)Nc1nc(-c2ccc(Cl)cc2)cc(-c2ccc(Cl)cc2)n1 | 1 | 3 | 1 | 17 |  | 
CCCC(=O)Nc1nc(-c2ccco2)cc(-c2ccco2)n1 | 17 | 23 | 15 | 1 |  | 
CC(=O)Nc1nc(-c2cccs2)cc(-c2cccs2)n1 | 2 | 5 | 3 | 21 |  | 
CC(=O)Nc1cc(-c2ccc(C(C)=O)cc2)nc(-c2ccc(C(C)=O)cc2)n1 | 10 | 13 | 16 |  | 25.2 | 
CC(=O)Nc1cc(/C=C/c2ccccc2)nc(/C=C/c2ccccc2)n1 | 1 | 13 | 1 |  | 15.6 | 
CC(=O)Nc1cc(-c2ccc(Cl)cc2)nc(-c2ccc(Cl)cc2)n1 | 1 | 10 | 1 |  | 63.3 | 
COc1ccc(-c2cc(NC(=O)C(C)C)nc(-c3ccc(OC)cc3)n2)cc1 | 5 | 1 | 3 |  | 12.2 | 
CCC(=O)Nc1cc(-c2ccc(SC)cc2)nc(-c2ccc(SC)cc2)n1 | 1 | 1 | 3 |  | 43.6 | 
CCCC(=O)Nc1cc(-c2ccc(Cl)cc2)nc(-c2ccc(Cl)cc2)n1 | 16 | 21 | 1 |  | 103 | 
CSc1ccc(-c2cc(NC(C)=O)nc(-c3ccc(SC)cc3)n2)cc1 | 1 | 1 | 2 |  | 71.3 | 
CCC(=O)Nc1cc(/C=C/c2ccccc2)nc(/C=C/c2ccccc2)n1 | 17 | 2 | 2 |  | 46.9 | 
COc1ccc(-c2cc(NC(C)=O)nc(-c3ccc(OC)cc3)n2)cc1 | 1 | 10 | 4 |  |  | 

Next, values leading:

inhibition [1] [%] | inhibition (Adenosine receptor A2a) [%] | inhibition [2] [%] | inhibition [3] [%] | Ki (Adenosine receptor A3; read-out: Ki) [nM] | Ki (Adenosine receptor A3; read-out: pKi (converted)) [nM] | SMILES
3 | 14 | 3 | 17 |  |  | CCC(=O)Nc1nc(-c2ccc(OC)cc2OC)cc(-c2ccc(OC)cc2OC)n1
6 | 14 | 8 |  | 11.3 |  | CCC(=O)Nc1cc(-c2ccc(OC)cc2OC)nc(-c2ccc(OC)cc2OC)n1
14 | 3 | 1 | 22 |  |  | CCC(=O)Nc1nc(-c2ccc(F)cc2)cc(-c2ccc(F)cc2)n1
14 | 16 | 15 | 1 |  |  | CCCC(=O)Nc1nc(-c2ccc(OC)cc2OC)cc(-c2ccc(OC)cc2OC)n1
21 | 13 | 2 | 22 |  |  | CCC(=O)Nc1nc(-c2ccccc2OC)cc(-c2ccccc2OC)n1
18 | 12 | 14 |  | 10.2 |  | CCCC(=O)Nc1cc(-c2ccc(OC)cc2OC)nc(-c2ccc(OC)cc2OC)n1
1 | 1 | 4 |  | 56.3 | 257 | COc1ccc(-c2cc(NC(=O)C3CCCCC3)nc(-c3ccc(OC)cc3OC)n2)c(OC)c1
1 | 2 | 2 |  | 52.4 |  | CCC(CC)C(=O)Nc1cc(-c2ccc(OC)cc2OC)nc(-c2ccc(OC)cc2OC)n1
18 | 1 | 1 |  | 15.9 |  | COc1ccc(-c2cc(NC(=O)C(C)C)nc(-c3ccc(OC)cc3OC)n2)c(OC)c1
1 | 14 | 1 |  | 24.1 |  | COc1ccccc1-c1cc(NC(C)=O)nc(-c2ccccc2OC)n1
3 | 6 | 8 |  | 58.1 |  | CCC(CC)C(=O)Nc1cc(-c2ccc(OC)cc2)nc(-c2ccc(OC)cc2)n1
24 | 15 | 21 |  | 1900 |  | CCC(=O)Nc1nc(-c2ccco2)cc(-c2ccco2)n1
1 | 1 | 3 |  | 157 |  | CCC(=O)Nc1nc(-c2ccc(C)cc2)cc(-c2ccc(C)cc2)n1
